System: HEK-293T
Assay: Multiplex assay against HEK293T
Format: toxicity, cell-based
Conditions: human
In short: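 Live cells carried four stains from seeding: Hoechst33342, BioTracker Green Microtubule Cytoskeleton Dye, MitoTracker Red and Annexin V Alexa Fluor 680. They were imaged on a CQ1 microscope at 37°C and 5% CO2 after compound addition. Using CellPathfinder machine-learning gating, cells were split into Hoechst high-intensity objects or normal cells, normal cells into healthy, pyknosed or fragmented nuclei, and pyknosed cells into mitotic or apoptotic; tubulin, mitochondrial-mass and membrane-permeability phenotypes are per cents of healthy-nucleus cells.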

[1] = 12 h, 1 µM, compound concentration 1 uM, replicate 1
[2] = 12 h, 1 µM, compound concentration 1 uM, replicate 2
[3] = 12 h, 10 µM, compound concentration 10 uM, replicate 1
[4] = 12 h, 10 µM, compound concentration 10 uM, replicate 2
[5] = 24 h, 1 µM, compound concentration 1 uM, replicate 1
[6] = 24 h, 1 µM, compound concentration 1 uM, replicate 2
[7] = 24 h, 10 µM, compound concentration 10 uM, replicate 1
[8] = 24 h, 10 µM, compound concentration 10 uM, replicate 2
[9] = 48 h, 1 µM, compound concentration 1 uM, replicate 1
[10] = 48 h, 1 µM, compound concentration 1 uM, replicate 2
[11] = 48 h, 10 µM, compound concentration 10 uM, replicate 1
[12] = 48 h, 10 µM, compound concentration 10 uM, replicate 2

C[C@H](NC(=O)CNC(=O)c1cccc(Cl)c1)c1ccccc1
Population Apoptotic (%) [1]: 33%
Population Fragmented Nuclei (%) [1]: 5%
Population Healthy Nuclei (%) [1]: 79%
Population Hoechst High Intensity Objects (%) [1]: 8%
Population Membrane Permeable-Phenotype (%) [1]: 0%
Population Mitochondria Different-Phenotype (%) [1]: 39%
Population Mitotic Cells (%) [1]: 66%
Population Normal (%) [1]: 91%
Population Pyknosed Nuclei (%) [1]: 15%
Population Tubulin-Different-Phenotype (%) [1]: 29%
Total Cell Count [1]: 449
Population Apoptotic (%) [2]: 48%
Population Fragmented Nuclei (%) [2]: 6%
Population Healthy Nuclei (%) [2]: 84%
Population Hoechst High Intensity Objects (%) [2]: 4%
Population Mitochondria Different-Phenotype (%) [2]: 52%
Population Mitotic Cells (%) [2]: 51%
Population Normal (%) [2]: 95%
Population Pyknosed Nuclei (%) [2]: 9%
Population Tubulin-Different-Phenotype (%) [2]: 17%
Total Cell Count [2]: 384
Population Apoptotic (%) [3]: 41%
Population Fragmented Nuclei (%) [3]: 6%
Population Healthy Nuclei (%) [3]: 76%
Population Hoechst High Intensity Objects (%) [3]: 7%
Population Membrane Permeable-Phenotype (%) [3]: 0%
Population Mitochondria Different-Phenotype (%) [3]: 54%
Population Mitotic Cells (%) [3]: 58%
Population Normal (%) [3]: 92%
Population Pyknosed Nuclei (%) [3]: 17%
Population Tubulin-Different-Phenotype (%) [3]: 39%
Total Cell Count [3]: 362
Population Apoptotic (%) [4]: 58%
Population Fragmented Nuclei (%) [4]: 7%
Population Healthy Nuclei (%) [4]: 77%
Population Hoechst High Intensity Objects (%) [4]: 13%
Population Mitochondria Different-Phenotype (%) [4]: 61%
Population Mitotic Cells (%) [4]: 41%
Population Normal (%) [4]: 86%
Population Pyknosed Nuclei (%) [4]: 15%
Population Tubulin-Different-Phenotype (%) [4]: 33%
Total Cell Count [4]: 272
Population Apoptotic (%) [5]: 23%
Population Fragmented Nuclei (%) [5]: 9%
Population Healthy Nuclei (%) [5]: 80%
Population Hoechst High Intensity Objects (%) [5]: 4%
Population Membrane Permeable-Phenotype (%) [5]: 1%
Population Mitochondria Different-Phenotype (%) [5]: 25%
Population Mitotic Cells (%) [5]: 76%
Population Normal (%) [5]: 95%
Population Pyknosed Nuclei (%) [5]: 10%
Population Tubulin-Different-Phenotype (%) [5]: 15%
Total Cell Count [5]: 646
Population Apoptotic (%) [6]: 45%
Population Fragmented Nuclei (%) [6]: 7%
Population Healthy Nuclei (%) [6]: 84%
Population Hoechst High Intensity Objects (%) [6]: 2%
Population Membrane Permeable-Phenotype (%) [6]: 0%
Population Mitochondria Different-Phenotype (%) [6]: 32%
Population Mitotic Cells (%) [6]: 54%
Population Normal (%) [6]: 97%
Population Pyknosed Nuclei (%) [6]: 7%
Population Tubulin-Different-Phenotype (%) [6]: 9%
Total Cell Count [6]: 476
Population Apoptotic (%) [7]: 43%
Population Fragmented Nuclei (%) [7]: 9%
Population Healthy Nuclei (%) [7]: 77%
Population Hoechst High Intensity Objects (%) [7]: 4%
Population Membrane Permeable-Phenotype (%) [7]: 0%
Population Mitochondria Different-Phenotype (%) [7]: 39%
Population Mitotic Cells (%) [7]: 56%
Population Normal (%) [7]: 95%
Population Pyknosed Nuclei (%) [7]: 12%
Population Tubulin-Different-Phenotype (%) [7]: 25%
Total Cell Count [7]: 505
Population Apoptotic (%) [8]: 58%
Population Fragmented Nuclei (%) [8]: 10%
Population Healthy Nuclei (%) [8]: 78%
Population Hoechst High Intensity Objects (%) [8]: 9%
Population Mitochondria Different-Phenotype (%) [8]: 49%
Population Mitotic Cells (%) [8]: 41%
Population Normal (%) [8]: 90%
Population Pyknosed Nuclei (%) [8]: 11%
Population Tubulin-Different-Phenotype (%) [8]: 19%
Total Cell Count [8]: 303
Population Apoptotic (%) [9]: 19%
Population Fragmented Nuclei (%) [9]: 13%
Population Healthy Nuclei (%) [9]: 80%
Population Hoechst High Intensity Objects (%) [9]: 3%
Population Membrane Permeable-Phenotype (%) [9]: 0%
Population Mitochondria Different-Phenotype (%) [9]: 15%
Population Mitotic Cells (%) [9]: 80%
Population Normal (%) [9]: 96%
Population Pyknosed Nuclei (%) [9]: 5%
Population Tubulin-Different-Phenotype (%) [9]: 12%
Total Cell Count [9]: 984
Population Apoptotic (%) [10]: 30%
Population Healthy Nuclei (%) [10]: 81%
Population Hoechst High Intensity Objects (%) [10]: 2%
Population Membrane Permeable-Phenotype (%) [10]: 2%
Population Mitochondria Different-Phenotype (%) [10]: 16%
Population Mitotic Cells (%) [10]: 70%
Population Normal (%) [10]: 97%
Population Tubulin-Different-Phenotype (%) [10]: 6%
Total Cell Count [10]: 606
Population Apoptotic (%) [11]: 44%
Population Fragmented Nuclei (%) [11]: 15%
Population Healthy Nuclei (%) [11]: 77%
Population Hoechst High Intensity Objects (%) [11]: 1%
Population Membrane Permeable-Phenotype (%) [11]: 0%
Population Mitochondria Different-Phenotype (%) [11]: 26%
Population Mitotic Cells (%) [11]: 55%
Population Normal (%) [11]: 98%
Population Pyknosed Nuclei (%) [11]: 7%
Population Tubulin-Different-Phenotype (%) [11]: 18%
Total Cell Count [11]: 735
Population Apoptotic (%) [12]: 35%
Population Fragmented Nuclei (%) [12]: 19%
Population Healthy Nuclei (%) [12]: 72%
Population Hoechst High Intensity Objects (%) [12]: 2%
Population Mitochondria Different-Phenotype (%) [12]: 28%
Population Mitotic Cells (%) [12]: 64%
Population Normal (%) [12]: 97%
Population Tubulin-Different-Phenotype (%) [12]: 16%
Total Cell Count [12]: 462

CN1CCN(c2ccc(Nc3c4ccccc4nc4ccccc34)cc2)CC1.Cl.Cl.O
Population Apoptotic (%) [1]: 42%
Population Fragmented Nuclei (%) [1]: 7%
Population Healthy Nuclei (%) [1]: 81%
Population Hoechst High Intensity Objects (%) [1]: 3%
Population Membrane Permeable-Phenotype (%) [1]: 0%
Population Mitochondria Different-Phenotype (%) [1]: 50%
Population Mitotic Cells (%) [1]: 57%
Population Normal (%) [1]: 96%
Population Pyknosed Nuclei (%) [1]: 11%
Population Tubulin-Different-Phenotype (%) [1]: 28%
Total Cell Count [1]: 411
Population Apoptotic (%) [2]: 55%
Population Fragmented Nuclei (%) [2]: 4%
Population Healthy Nuclei (%) [2]: 90%
Population Hoechst High Intensity Objects (%) [2]: 1%
Population Mitochondria Different-Phenotype (%) [2]: 59%
Population Mitotic Cells (%) [2]: 45%
Population Normal (%) [2]: 98%
Population Pyknosed Nuclei (%) [2]: 5%
Population Tubulin-Different-Phenotype (%) [2]: 20%
Total Cell Count [2]: 364
Population Apoptotic (%) [3]: 100%
Population Fragmented Nuclei (%) [3]: 24%
Population Healthy Nuclei (%) [3]: 74%
Population Hoechst High Intensity Objects (%) [3]: 1%
Population Membrane Permeable-Phenotype (%) [3]: 0%
Population Mitochondria Different-Phenotype (%) [3]: 99%
Population Mitotic Cells (%) [3]: 0%
Population Normal (%) [3]: 98%
Population Pyknosed Nuclei (%) [3]: 1%
Population Tubulin-Different-Phenotype (%) [3]: 97%
Total Cell Count [3]: 234
Population Fragmented Nuclei (%) [4]: 40%
Population Healthy Nuclei (%) [4]: 58%
Population Hoechst High Intensity Objects (%) [4]: 0%
Population Mitochondria Different-Phenotype (%) [4]: 100%
Population Normal (%) [4]: 99%
Population Tubulin-Different-Phenotype (%) [4]: 92%
Total Cell Count [4]: 194
Population Apoptotic (%) [5]: 42%
Population Fragmented Nuclei (%) [5]: 9%
Population Healthy Nuclei (%) [5]: 84%
Population Hoechst High Intensity Objects (%) [5]: 2%
Population Membrane Permeable-Phenotype (%) [5]: 0%
Population Mitochondria Different-Phenotype (%) [5]: 40%
Population Mitotic Cells (%) [5]: 57%
Population Normal (%) [5]: 97%
Population Pyknosed Nuclei (%) [5]: 5%
Population Tubulin-Different-Phenotype (%) [5]: 14%
Total Cell Count [5]: 455
Population Apoptotic (%) [6]: 46%
Population Healthy Nuclei (%) [6]: 86%
Population Hoechst High Intensity Objects (%) [6]: 0%
Population Mitochondria Different-Phenotype (%) [6]: 44%
Population Mitotic Cells (%) [6]: 53%
Population Normal (%) [6]: 99%
Population Pyknosed Nuclei (%) [6]: 4%
Population Tubulin-Different-Phenotype (%) [6]: 12%
Total Cell Count [6]: 362
Population Apoptotic (%) [7]: 100%
Population Fragmented Nuclei (%) [7]: 28%
Population Healthy Nuclei (%) [7]: 69%
Population Hoechst High Intensity Objects (%) [7]: 2%
Population Membrane Permeable-Phenotype (%) [7]: 0%
Population Mitochondria Different-Phenotype (%) [7]: 100%
Population Mitotic Cells (%) [7]: 0%
Population Normal (%) [7]: 97%
Population Pyknosed Nuclei (%) [7]: 2%
Population Tubulin-Different-Phenotype (%) [7]: 92%
Total Cell Count [7]: 247
Population Fragmented Nuclei (%) [8]: 45%
Population Healthy Nuclei (%) [8]: 53%
Population Hoechst High Intensity Objects (%) [8]: 0%
Population Normal (%) [8]: 99%
Population Pyknosed Nuclei (%) [8]: 0%
Population Tubulin-Different-Phenotype (%) [8]: 91%
Total Cell Count [8]: 206
Population Apoptotic (%) [9]: 45%
Population Fragmented Nuclei (%) [9]: 11%
Population Healthy Nuclei (%) [9]: 82%
Population Hoechst High Intensity Objects (%) [9]: 3%
Population Membrane Permeable-Phenotype (%) [9]: 0%
Population Mitochondria Different-Phenotype (%) [9]: 30%
Population Mitotic Cells (%) [9]: 54%
Population Normal (%) [9]: 96%
Population Pyknosed Nuclei (%) [9]: 6%
Population Tubulin-Different-Phenotype (%) [9]: 16%
Total Cell Count [9]: 581
Population Apoptotic (%) [10]: 60%
Population Fragmented Nuclei (%) [10]: 10%
Population Healthy Nuclei (%) [10]: 85%
Population Hoechst High Intensity Objects (%) [10]: 1%
Population Mitochondria Different-Phenotype (%) [10]: 36%
Population Mitotic Cells (%) [10]: 40%
Population Normal (%) [10]: 98%
Population Pyknosed Nuclei (%) [10]: 3%
Population Tubulin-Different-Phenotype (%) [10]: 12%
Total Cell Count [10]: 411
Population Apoptotic (%) [11]: 100%
Population Fragmented Nuclei (%) [11]: 34%
Population Healthy Nuclei (%) [11]: 56%
Population Hoechst High Intensity Objects (%) [11]: 11%
Population Membrane Permeable-Phenotype (%) [11]: 0%
Population Mitochondria Different-Phenotype (%) [11]: 100%
Population Mitotic Cells (%) [11]: 0%
Population Normal (%) [11]: 88%
Population Pyknosed Nuclei (%) [11]: 9%
Population Tubulin-Different-Phenotype (%) [11]: 88%
Total Cell Count [11]: 318
Population Apoptotic (%) [12]: 66%
Population Fragmented Nuclei (%) [12]: 52%
Population Healthy Nuclei (%) [12]: 46%
Population Hoechst High Intensity Objects (%) [12]: 5%
Population Mitochondria Different-Phenotype (%) [12]: 99%
Population Mitotic Cells (%) [12]: 33%
Population Normal (%) [12]: 94%
Population Pyknosed Nuclei (%) [12]: 1%
Population Tubulin-Different-Phenotype (%) [12]: 89%
Total Cell Count [12]: 272
